# Data taken from ChEMBL document CHEMBL1147115 (2007).
# What was measured:
# Klebsiella pneumoniae [1] = experiment: Antimicrobial activity against ESBL producing Klebsiella pneumoniae 268 isolate; assay type: functional
# Escherichia coli [2] = experiment: Antimicrobial activity against ESBL producing Escherichia coli 133 isolate; assay type: functional
# Klebsiella pneumoniae [3] = experiment: Antimicrobial activity against ESBL producing Klebsiella pneumoniae 265 isolate infected thigh infection model ICR mouse; assay type: functional, Thigh muscle
# Outline: (§1)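 Female ICR mice (~25 g) were made neutropenic with cyclophosphamide ip (150 and 100 mg/kg, days −4 and −1) and renally impaired with uranyl nitrate 5 mg/kg ip (day −3). Each thigh got 0.1 ml of 10^5 CFU/ml (or 10^7 for high inoculum) im 2 h pre-therapy. Human-simulated regimens were given sc, three mice per group, for 24 h. Efficacy was the log10 CFU/thigh change versus 0-h controls.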
# Escherichia coli [4] = experiment: Antimicrobial activity against ESBL producing Escherichia coli 130 isolate; assay type: functional
# Escherichia coli [5] = experiment: Antimicrobial activity against Escherichia coli 120 isolate infected thigh infection model ICR mouse; assay type: functional, Thigh muscle; outline: as §1
# Escherichia coli [6] = experiment: Antimicrobial activity against ESBL producing Escherichia coli 285 isolate infected thigh infection model ICR mouse; assay type: functional, Thigh muscle; outline: as §1
# Klebsiella pneumoniae [7] = experiment: Antimicrobial activity against ESBL producing Klebsiella pneumoniae 262 isolate infected thigh infection model ICR mouse; assay type: functional, Thigh muscle; outline: as §1
# Klebsiella pneumoniae [8] = experiment: Antimicrobial activity against ESBL producing Klebsiella pneumoniae 260 isolate; assay type: functional
# Klebsiella pneumoniae [9] = experiment: Antimicrobial activity against ESBL producing Klebsiella pneumoniae 60 isolate infected thigh infection model ICR mouse; assay type: functional, Thigh muscle; outline: as §1
# Escherichia coli [10] = experiment: Antimicrobial activity against ESBL producing Escherichia coli 311 isolate infected thigh infection model ICR mouse; assay type: functional, Thigh muscle; outline: as §1
# Escherichia coli [11] = experiment: Antimicrobial activity against Escherichia coli ATCC 25922 isolate infected thigh infection model ICR mouse; assay type: functional, Thigh muscle; outline: as §1
# Klebsiella pneumoniae [12] = experiment: Antimicrobial activity against ESBL producing Klebsiella pneumoniae 258 isolate; assay type: functional
# Klebsiella pneumoniae [13] = experiment: Antimicrobial activity against ESBL producing Klebsiella pneumoniae 255 isolate infected thigh infection model ICR mouse; assay type: functional, Thigh muscle; outline: as §1
# Klebsiella pneumoniae [14] = experiment: Antimicrobial activity against ESBL producing Klebsiella pneumoniae 261 isolate; assay type: functional
# Escherichia coli [15] = experiment: Antimicrobial activity against Escherichia coli 120 isolate; assay type: functional
# Klebsiella pneumoniae [16] = experiment: Bacteriostasis activity against ESBL producing Klebsiella pneumoniae 262 isolate at 8 ug/ml; assay type: functional
# Escherichia coli [17] = experiment: Antimicrobial activity against ESBL producing Escherichia coli 320 isolate; assay type: functional
# Klebsiella pneumoniae [18] = experiment: Antimicrobial activity against ESBL producing Klebsiella pneumoniae 264 isolate infected thigh infection model ICR mouse; assay type: functional, Thigh muscle; outline: as §1
# Klebsiella pneumoniae [19] = experiment: Antimicrobial activity against ESBL producing Klebsiella pneumoniae 263 isolate infected thigh infection model ICR mouse; assay type: functional, Thigh muscle; outline: as §1
# Klebsiella pneumoniae [20] = experiment: Antimicrobial activity against ESBL producing Klebsiella pneumoniae 261 isolate infected thigh infection model ICR mouse; assay type: functional, Thigh muscle; outline: as §1
# Klebsiella pneumoniae [21] = experiment: Antimicrobial activity against ESBL producing Klebsiella pneumoniae 259 isolate infected thigh infection model ICR mouse; assay type: functional, Thigh muscle; outline: as §1
# Klebsiella pneumoniae [22] = experiment: Antimicrobial activity against ESBL producing Klebsiella pneumoniae 265 isolate; assay type: functional
# Escherichia coli [23] = experiment: Antimicrobial activity against Escherichia coli ATCC 25922 isolate; assay type: functional
# Klebsiella pneumoniae [24] = experiment: Antimicrobial activity against ESBL producing Klebsiella pneumoniae 258 isolate infected thigh infection model ICR mouse; assay type: functional, Thigh muscle; outline: as §1
# Escherichia coli [25] = experiment: Antimicrobial activity against ESBL producing Escherichia coli 312 isolate; assay type: functional
# Klebsiella pneumoniae [26] = experiment: Antimicrobial activity against ESBL producing Klebsiella pneumoniae 101 isolate; assay type: functional
# Klebsiella pneumoniae [27] = experiment: Antimicrobial activity against ESBL producing Klebsiella pneumoniae 266 isolate; assay type: functional
# Klebsiella pneumoniae [28] = experiment: Antimicrobial activity against ESBL producing Klebsiella pneumoniae 225 isolate infected thigh infection model ICR mouse; assay type: functional, Thigh muscle; outline: as §1
# Escherichia coli [29] = experiment: Antimicrobial activity against ESBL producing Escherichia coli 133 isolate infected thigh infection model ICR mouse; assay type: functional, Thigh muscle; outline: as §1
# Klebsiella pneumoniae [30] = experiment: Antimicrobial activity against ESBL producing Klebsiella pneumoniae 230 isolate infected thigh infection model ICR mouse; assay type: functional, Thigh muscle; outline: as §1
# Escherichia coli [31] = experiment: Antimicrobial activity against ESBL producing Escherichia coli 130 isolate infected thigh infection model ICR mouse; assay type: functional, Thigh muscle; outline: as §1
# Klebsiella pneumoniae [32] = experiment: Antimicrobial activity against ESBL producing Klebsiella pneumoniae 60 isolate; assay type: functional
# Klebsiella pneumoniae [33] = experiment: Antimicrobial activity against ESBL producing Klebsiella pneumoniae 270 isolate infected thigh infection model ICR mouse; assay type: functional, Thigh muscle; outline: as §1
# Escherichia coli [34] = experiment: Antimicrobial activity against ESBL producing Escherichia coli 320 isolate infected thigh infection model ICR mouse; assay type: functional, Thigh muscle; outline: as §1
# Klebsiella pneumoniae [35] = experiment: Antimicrobial activity against ESBL producing Klebsiella pneumoniae 259 isolate; assay type: functional
# Klebsiella pneumoniae [36] = experiment: Antimicrobial activity against ESBL producing Klebsiella pneumoniae 270 isolate; assay type: functional
# Escherichia coli [37] = experiment: Antimicrobial activity against ESBL producing Escherichia coli 310 isolate infected thigh infection model ICR mouse; assay type: functional, Thigh muscle; outline: as §1
# Escherichia coli [38] = experiment: Antimicrobial activity against ESBL producing Escherichia coli 321 isolate; assay type: functional
# Escherichia coli [39] = experiment: Antimicrobial activity against ESBL producing Escherichia coli 318 isolate infected thigh infection model ICR mouse; assay type: functional, Thigh muscle; outline: as §1
# Klebsiella pneumoniae [40] = experiment: Antimicrobial activity against ESBL producing Klebsiella pneumoniae 254 isolate infected thigh infection model ICR mouse; assay type: functional, Thigh muscle; outline: as §1
# Escherichia coli [41] = experiment: Antimicrobial activity against ESBL producing Escherichia coli 315 isolate; assay type: functional
# Escherichia coli [42] = experiment: Antimicrobial activity against ESBL producing Escherichia coli 322 isolate infected thigh infection model ICR mouse; assay type: functional, Thigh muscle; outline: as §1
# Klebsiella pneumoniae [43] = experiment: Antimicrobial activity against ESBL producing Klebsiella pneumoniae 254 isolate; assay type: functional
# Escherichia coli [44] = experiment: Antimicrobial activity against ESBL producing Escherichia coli 321 isolate infected thigh infection model ICR mouse; assay type: functional, Thigh muscle; outline: as §1
# Klebsiella pneumoniae [45] = experiment: Antimicrobial activity against ESBL producing Klebsiella pneumoniae 101 isolate infected thigh infection model ICR mouse; assay type: functional, Thigh muscle; outline: as §1
# Escherichia coli [46] = experiment: Antimicrobial activity against ESBL producing Escherichia coli 243 isolate; assay type: functional
# Escherichia coli [47] = experiment: Antimicrobial activity against ESBL producing Escherichia coli 315 isolate infected thigh infection model ICR mouse; assay type: functional, Thigh muscle; outline: as §1
# Escherichia coli [48] = experiment: Antimicrobial activity against ESBL producing Escherichia coli 322 isolate; assay type: functional
# Escherichia coli [49] = experiment: Antimicrobial activity against ESBL producing Escherichia coli 311 isolate; assay type: functional
# Klebsiella pneumoniae [50] = experiment: Antimicrobial activity against ESBL producing Klebsiella pneumoniae 225 isolate; assay type: functional
# Klebsiella pneumoniae [51] = experiment: Antimicrobial activity against ESBL producing Klebsiella pneumoniae 255 isolate; assay type: functional
# Klebsiella pneumoniae [52] = experiment: Antimicrobial activity against ESBL producing Klebsiella pneumoniae 256 isolate infected thigh infection model ICR mouse; assay type: functional, Thigh muscle; outline: as §1
# Klebsiella pneumoniae [53] = experiment: Antimicrobial activity against ESBL producing Klebsiella pneumoniae 264 isolate; assay type: functional
# Escherichia coli [54] = experiment: Antimicrobial activity against ESBL producing Escherichia coli 312 isolate infected thigh infection model ICR mouse; assay type: functional, Thigh muscle; outline: as §1
# Klebsiella pneumoniae [55] = experiment: Antimicrobial activity against ESBL producing Klebsiella pneumoniae 260 isolate infected thigh infection model ICR mouse; assay type: functional, Thigh muscle; outline: as §1
# Escherichia coli [56] = experiment: Antimicrobial activity against ESBL producing Escherichia coli 285 isolate; assay type: functional
# Klebsiella pneumoniae [57] = experiment: Antimicrobial activity against ESBL producing Klebsiella pneumoniae 230 isolate; assay type: functional
# Klebsiella pneumoniae [58] = experiment: Antimicrobial activity against ESBL producing Klebsiella pneumoniae 262 isolate; assay type: functional
# Escherichia coli [59] = experiment: Antimicrobial activity against ESBL producing Escherichia coli 243 isolate infected thigh infection model ICR mouse; assay type: functional, Thigh muscle; outline: as §1
# Klebsiella pneumoniae [60] = experiment: Antimicrobial activity against ESBL producing Klebsiella pneumoniae 268 isolate infected thigh infection model ICR mouse; assay type: functional, Thigh muscle; outline: as §1
# Klebsiella pneumoniae [61] = experiment: Antimicrobial activity against ESBL producing Klebsiella pneumoniae 266 isolate infected thigh infection model ICR mouse; assay type: functional, Thigh muscle; outline: as §1
# Klebsiella pneumoniae [62] = experiment: Antimicrobial activity against ESBL producing Klebsiella pneumoniae 257 isolate infected thigh infection model ICR mouse; assay type: functional, Thigh muscle; outline: as §1
# Klebsiella pneumoniae [63] = experiment: Antimicrobial activity against ESBL producing Klebsiella pneumoniae 257 isolate; assay type: functional
# Escherichia coli [64] = experiment: Antimicrobial activity against ESBL producing Escherichia coli 310 isolate; assay type: functional
# Klebsiella pneumoniae [65] = experiment: Antimicrobial activity against ESBL producing Klebsiella pneumoniae 263 isolate; assay type: functional
# Escherichia coli [66] = experiment: Antimicrobial activity against ESBL producing Escherichia coli 118 isolate; assay type: functional
smiles,measurement,setting,value
C[C@@H](O)[C@H]1C(=O)N2C(C(=O)O)=C(S[C@@H]3CN[C@H](C(=O)N(C)C)C3)[C@H](C)[C@H]12 [MEROPENEM],MIC,Klebsiella pneumoniae [1],0.125 µg/mL
same,MIC,Escherichia coli [2],0.094 µg/mL
same,fT>MIC,Klebsiella pneumoniae [3],85%
same,MIC,Escherichia coli [4],0.125 µg/mL
same,fT>MIC,Escherichia coli [5],93%
same,fT>MIC,Escherichia coli [6],90%
same,fT>MIC,Klebsiella pneumoniae [7],30%
same,MIC,Klebsiella pneumoniae [8],0.5 µg/mL
same,fT>MIC,Klebsiella pneumoniae [9],88%
same,fT>MIC,Escherichia coli [10],70%
same,fT>MIC,Escherichia coli [11],93%
same,MIC,Klebsiella pneumoniae [12],4 µg/mL
same,fT>MIC,Klebsiella pneumoniae [13],65%
same,MIC,Klebsiella pneumoniae [14],32 µg/mL
same,MIC,Escherichia coli [15],0.03 µg/mL
same,MIC,Klebsiella pneumoniae [16],8 µg/mL
same,MIC,Escherichia coli [17],0.03 µg/mL
same,fT>MIC,Klebsiella pneumoniae [18],75%
same,fT>MIC,Klebsiella pneumoniae [19],58%
same,fT>MIC,Klebsiella pneumoniae [20],5%
same,fT>MIC,Klebsiella pneumoniae [21],58%
same,MIC,Klebsiella pneumoniae [22],0.125 µg/mL
same,MIC,Escherichia coli [23],0.03 µg/mL
same,fT>MIC,Klebsiella pneumoniae [24],45%
same,MIC,Escherichia coli [25],0.047 µg/mL
same,MIC,Klebsiella pneumoniae [26],0.094 µg/mL
same,MIC,Klebsiella pneumoniae [27],2 µg/mL
same,fT>MIC,Klebsiella pneumoniae [28],90%
same,fT>MIC,Escherichia coli [29],85%
same,fT>MIC,Klebsiella pneumoniae [30],85%
same,fT>MIC,Escherichia coli [31],85%
same,MIC,Klebsiella pneumoniae [32],0.064 µg/mL
same,fT>MIC,Klebsiella pneumoniae [33],80%
same,fT>MIC,Escherichia coli [34],93%
same,MIC,Klebsiella pneumoniae [35],2 µg/mL
same,MIC,Klebsiella pneumoniae [36],0.25 µg/mL
same,fT>MIC,Escherichia coli [37],90%
same,MIC,Escherichia coli [38],0.032 µg/mL
same,fT>MIC,Escherichia coli [39],90%
same,fT>MIC,Klebsiella pneumoniae [40],58%
same,MIC,Escherichia coli [41],0.094 µg/mL
same,fT>MIC,Escherichia coli [42],93%
same,MIC,Klebsiella pneumoniae [43],2 µg/mL
same,fT>MIC,Escherichia coli [44],93%
same,fT>MIC,Klebsiella pneumoniae [45],85%
same,MIC,Escherichia coli [46],0.047 µg/mL
same,fT>MIC,Escherichia coli [47],85%
same,MIC,Escherichia coli [48],0.032 µg/mL
same,MIC,Escherichia coli [49],0.75 µg/mL
same,MIC,Klebsiella pneumoniae [50],0.047 µg/mL
same,MIC,Klebsiella pneumoniae [51],1 µg/mL
same,fT>MIC,Klebsiella pneumoniae [52],18%
same,MIC,Klebsiella pneumoniae [53],0.5 µg/mL
same,fT>MIC,Escherichia coli [54],90%
same,fT>MIC,Klebsiella pneumoniae [55],75%
same,MIC,Escherichia coli [56],0.047 µg/mL
same,MIC,Klebsiella pneumoniae [57],0.094 µg/mL
same,MIC,Klebsiella pneumoniae [58],8 µg/mL
same,fT>MIC,Escherichia coli [59],90%
same,fT>MIC,Klebsiella pneumoniae [60],85%
same,fT>MIC,Klebsiella pneumoniae [61],58%
same,fT>MIC,Klebsiella pneumoniae [62],45%
same,MIC,Klebsiella pneumoniae [63],4 µg/mL
same,MIC,Escherichia coli [64],0.047 µg/mL
same,MIC,Klebsiella pneumoniae [65],2 µg/mL
same,MIC,Escherichia coli [66],0.047 µg/mL
